Target: Signal transducer and activator of transcription 3 (Homo sapiens, UniProt P40763)
Assay: Inhibition of IL6-induced STAT3 activation in human Hep3B cells after 12 hrs by luciferase assay
Summary of the method: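 Hep3B cells stably carrying a pSTAT3-luciferase reporter, 2 × 10^4 cells/well, grown 24 h, then switched to serum-free medium. Stimulated with IL-6 (10 ng/mL) with or without sample for 12 h. Luciferase activity then read. IC50 taken as the mean of triplicate experiments. Stattic and genistein used as positive controls.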

Sequence of Signal transducer and activator of transcription 3 (P40763 whole entry): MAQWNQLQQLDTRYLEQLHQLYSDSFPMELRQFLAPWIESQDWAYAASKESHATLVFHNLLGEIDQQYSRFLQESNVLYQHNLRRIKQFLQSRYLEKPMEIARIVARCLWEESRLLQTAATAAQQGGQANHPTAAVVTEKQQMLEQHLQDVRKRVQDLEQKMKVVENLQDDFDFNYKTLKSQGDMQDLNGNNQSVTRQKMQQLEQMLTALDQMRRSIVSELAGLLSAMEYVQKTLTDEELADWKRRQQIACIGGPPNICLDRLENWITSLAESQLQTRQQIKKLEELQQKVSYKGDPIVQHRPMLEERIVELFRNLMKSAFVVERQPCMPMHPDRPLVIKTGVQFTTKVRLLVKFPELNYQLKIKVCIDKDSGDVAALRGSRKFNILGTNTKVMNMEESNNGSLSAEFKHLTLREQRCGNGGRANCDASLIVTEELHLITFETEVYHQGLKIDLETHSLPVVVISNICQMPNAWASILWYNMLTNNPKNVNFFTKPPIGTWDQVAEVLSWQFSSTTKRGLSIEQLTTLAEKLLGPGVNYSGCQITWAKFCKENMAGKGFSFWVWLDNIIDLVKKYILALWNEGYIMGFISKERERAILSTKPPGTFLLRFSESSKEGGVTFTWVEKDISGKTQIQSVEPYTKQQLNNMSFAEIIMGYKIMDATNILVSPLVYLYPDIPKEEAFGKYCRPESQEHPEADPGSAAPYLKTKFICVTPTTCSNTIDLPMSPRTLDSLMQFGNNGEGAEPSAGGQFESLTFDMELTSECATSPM

IC50 [µM] | Structure (SMILES)
0.27 | C=C(C)C(=O)CC[C@](C)(O[C@@H]1O[C@H](CO[C@@H]2O[C@H](CO)[C@@H](O)[C@H](O)[C@H]2O)[C@@H](O)[C@H](O)[C@H]1O)[C@H]1CC[C@]2(C)[C@@H]1[C@H](O)C[C@@H]1[C@@]3(C)C[C@@H](O)[C@H](O)C(C)(C)[C@@H]3CC[C@]12C
19.2 | C=C(C)C(=O)CC[C@](C)(O[C@@H]1O[C@H](CO[C@@H]2O[C@@H](C)[C@H](O)[C@@H](O)[C@H]2O)[C@@H](O)[C@H](O)[C@H]1O)[C@H]1CC[C@]2(C)[C@@H]1[C@H](O)C[C@@H]1[C@@]3(C)C[C@@H](O)[C@H](O[C@@H]4O[C@H](CO)[C@@H](O)[C@H](O)[C@H]4O[C@@H]4O[C@H](CO)[C@@H](O)[C@H](O)[C@H]4O)C(C)(C)[C@@H]3CC[C@]12C
> 30 | CC(C)/C=C/C[C@](C)(O[C@@H]1O[C@H](CO[C@@H]2O[C@@H](C)[C@H](O)[C@@H](O)[C@H]2O)[C@@H](O)[C@H](O)[C@H]1O)[C@H]1CC[C@]2(C)[C@@H]1[C@H](O)C[C@@H]1[C@@]3(C)C[C@@H](O)[C@H](O[C@@H]4O[C@H](CO)[C@@H](O)[C@H](O)[C@H]4O[C@@H]4O[C@H](CO)[C@@H](O)[C@H](O)[C@H]4O)C(C)(C)[C@@H]3CC[C@]12C
17.1 | C[C@@H]1O[C@@H](OC[C@H]2O[C@@H](O[C@@](C)(C/C=C/C(C)(C)O)[C@H]3CC[C@]4(C)[C@@H]3[C@H](O)C[C@@H]3[C@@]5(C)C[C@@H](O)[C@H](O[C@@H]6O[C@H](CO)[C@@H](O)[C@H](O)[C@H]6O)C(C)(C)[C@@H]5CC[C@]34C)[C@H](O)[C@@H](O)[C@@H]2O)[C@H](O)[C@H](O)[C@H]1O
17.6 | CC(C)/C=C/C[C@](C)(O[C@@H]1O[C@H](CO[C@@H]2O[C@@H](C)[C@H](O)[C@@H](O)[C@H]2O)[C@@H](O)[C@H](O)[C@H]1O)[C@H]1CC[C@]2(C)[C@@H]1[C@H](O)C[C@@H]1[C@@]3(C)C[C@@H](O)[C@H](O[C@@H]4O[C@H](CO)[C@@H](O)[C@H](O)[C@H]4O)C(C)(C)[C@@H]3CC[C@]12C
0.59 | C=C(C)C(=O)CC[C@](C)(O[C@@H]1O[C@H](CO[C@@H]2O[C@@H](C)[C@H](O)[C@@H](O)[C@H]2O)[C@@H](O)[C@H](O)[C@H]1O)[C@H]1CC[C@]2(C)[C@@H]1[C@H](O)C[C@@H]1[C@@]3(C)C[C@@H](O)[C@H](O)C(C)(C)[C@@H]3CC[C@]12C
4 | CC(C)/C=C/C[C@](C)(O[C@@H]1O[C@H](CO[C@@H]2O[C@@H](C)[C@H](O)[C@@H](O)[C@H]2O)[C@@H](O)[C@H](O)[C@H]1O)[C@H]1CC[C@]2(C)[C@@H]1[C@H](O)C[C@@H]1[C@@]3(C)CC[C@H](O[C@@H]4O[C@H](CO)[C@@H](O)[C@H](O)[C@H]4O[C@@H]4O[C@H](CO)[C@@H](O)[C@H](O)[C@H]4O)C(C)(C)[C@@H]3CC[C@]12C
0.5 | CC(C)/C=C/C[C@](C)(O[C@@H]1O[C@H](CO[C@@H]2O[C@@H](C)[C@H](O)[C@@H](O)[C@H]2O)[C@@H](O)[C@H](O)[C@H]1O)[C@H]1CC[C@]2(C)[C@@H]1[C@H](O)C[C@@H]1[C@@]3(C)C[C@@H](O)[C@H](O)C(C)(C)[C@@H]3CC[C@]12C

Structure (SMILES) | IC50 [µM]
CC(C)(/C=C/C[C@](C)(O[C@@H]1O[C@H](CO[C@@H]2O[C@H](CO)[C@@H](O)[C@H](O)[C@H]2O)[C@@H](O)[C@H](O)[C@H]1O)[C@H]1CC[C@]2(C)[C@@H]1[C@H](O)C[C@@H]1[C@@]3(C)C[C@@H](O)[C@H](O)C(C)(C)[C@@H]3CC[C@]12C)OO | > 30
C[C@@H]1O[C@@H](OC[C@H]2O[C@@H](O[C@@](C)(C/C=C/C(C)(C)OO)[C@H]3CC[C@]4(C)[C@@H]3[C@H](O)C[C@@H]3[C@@]5(C)C[C@@H](O)[C@H](O[C@@H]6O[C@H](CO)[C@@H](O)[C@H](O)[C@H]6O[C@@H]6O[C@H](CO)[C@@H](O)[C@H](O)[C@H]6O)C(C)(C)[C@@H]5CC[C@]34C)[C@H](O)[C@@H](O)[C@@H]2O)[C@H](O)[C@H](O)[C@H]1O | > 30
CC(C)(/C=C/C[C@](C)(O[C@@H]1O[C@H](CO)[C@@H](O)[C@H](O)[C@H]1O)[C@H]1CC[C@]2(C)[C@@H]1[C@H](O)C[C@@H]1[C@@]3(C)C[C@@H](O)[C@H](O[C@@H]4O[C@H](CO)[C@@H](O)[C@H](O)[C@H]4O[C@@H]4O[C@H](CO)[C@@H](O)[C@H](O)[C@H]4O)C(C)(C)[C@@H]3CC[C@]12C)OO | > 30

Reference: BindingDB's records for doi:10.1021/np500803e (Chungbuk National University, 2015)
